Reference: ChEMBL document CHEMBL2321765 (J Med Chem, 2013)
Each block holds one compound with its values, some of them ahead of it. Active and inactive are the calls of the source. The rule behind the calls is not given here.

Columns and labels:
[1] = biological target: T1, CYP3A4 (Homo sapiens, UniProt P08684); test: Time dependent inhibition of CYP3A4 in human liver microsomes using testosterone as substrate at 10 uM preincubated for 30 mins by LC-MS-MS analysis relative to control; type: ADME, Microsome; settings: probe testosterone, read-out: TDI
T1 sequence (P08684 whole entry): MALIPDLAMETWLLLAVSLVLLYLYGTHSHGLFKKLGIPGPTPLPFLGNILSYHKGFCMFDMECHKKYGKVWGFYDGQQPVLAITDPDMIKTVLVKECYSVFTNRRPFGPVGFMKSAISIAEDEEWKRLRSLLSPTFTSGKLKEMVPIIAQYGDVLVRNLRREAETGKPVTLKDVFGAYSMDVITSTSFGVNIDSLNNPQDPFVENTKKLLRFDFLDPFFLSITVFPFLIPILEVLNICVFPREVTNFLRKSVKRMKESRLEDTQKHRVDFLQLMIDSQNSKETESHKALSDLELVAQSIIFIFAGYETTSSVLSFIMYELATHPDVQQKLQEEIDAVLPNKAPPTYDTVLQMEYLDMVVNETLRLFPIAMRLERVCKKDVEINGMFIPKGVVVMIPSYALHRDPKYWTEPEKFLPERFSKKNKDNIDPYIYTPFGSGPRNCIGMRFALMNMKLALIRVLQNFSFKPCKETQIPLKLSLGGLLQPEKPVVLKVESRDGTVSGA
Method in brief: (§1)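 CYP3A4 metabolism of testosterone was measured after 0 or 30 min preincubation of enzyme with test article at the indicated concentration. Activity lost via preincubation, relative to the zero-minute control with the same inhibitor, was the end point. 6β-OH testosterone was detected by LC-MS/MS with cortisone as internal standard.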

[2] = biological target: T1, CYP3A4; test: Inhibition of CYP3A4 in human liver microsomes using testosterone as substrate at 10 uM by LC-MS-MS analysis relative to control; type: ADME, Microsome; settings: probe testosterone
[3] = tested on: Mus musculus; test: In vivo inhibition of c-MET phosphorylation at tyrosine Y1349 in human GTL16 cells xenografted in po dosed mouse after 1 hr by Western blotting analysis; type: functional, organism-based; settings: GTL 16, 1 h
Method in brief: (§2)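 Mice carrying GTL-16 xenografts received a single oral dose of 10, 30, 100 or 400 mg/kg and were euthanized 1 h after dosing. Phospho-c-Met (Y1349) and total c-Met in the tumours were measured by quantitative Western blotting. Plasma total drug was also measured, and in vivo IC50 was deduced from the relationship between plasma level and tumour pY1349.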

[4] = Volume of distribution at steady state in dog; type: ADME, organism-based, Canis lupus familiaris; settings: in vivo, read-out: Vdss
[5] = Antitumor activity against human GTL16 cells expressing c-MET xenografted in CD1 nu/nu mouse assessed as tumor growth inhibition at 10 mg/kg, po bid for 21 days relative to control; type: functional; settings: GTL 16, 504 h, read-out: TGI
Method in brief: (§3)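 Mice carrying GTL-16 tumours received the compound orally; tumour growth was compared with the vehicle-treated group by two-way repeated measures ANOVA.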

[6] = biological target: T2, Macrophage-stimulating protein receptor (Homo sapiens, UniProt Q04912); settings: 1 uM
T2 sequence (Q04912 25-304 limits assumed): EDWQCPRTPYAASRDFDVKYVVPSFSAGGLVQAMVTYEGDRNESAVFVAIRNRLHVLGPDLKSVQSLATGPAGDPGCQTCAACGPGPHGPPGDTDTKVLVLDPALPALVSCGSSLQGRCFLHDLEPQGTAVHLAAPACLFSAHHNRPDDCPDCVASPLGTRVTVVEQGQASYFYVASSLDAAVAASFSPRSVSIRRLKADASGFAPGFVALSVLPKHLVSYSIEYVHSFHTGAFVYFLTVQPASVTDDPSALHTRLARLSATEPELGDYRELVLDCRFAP
T2 sequence (Q04912 310-1400 limits assumed): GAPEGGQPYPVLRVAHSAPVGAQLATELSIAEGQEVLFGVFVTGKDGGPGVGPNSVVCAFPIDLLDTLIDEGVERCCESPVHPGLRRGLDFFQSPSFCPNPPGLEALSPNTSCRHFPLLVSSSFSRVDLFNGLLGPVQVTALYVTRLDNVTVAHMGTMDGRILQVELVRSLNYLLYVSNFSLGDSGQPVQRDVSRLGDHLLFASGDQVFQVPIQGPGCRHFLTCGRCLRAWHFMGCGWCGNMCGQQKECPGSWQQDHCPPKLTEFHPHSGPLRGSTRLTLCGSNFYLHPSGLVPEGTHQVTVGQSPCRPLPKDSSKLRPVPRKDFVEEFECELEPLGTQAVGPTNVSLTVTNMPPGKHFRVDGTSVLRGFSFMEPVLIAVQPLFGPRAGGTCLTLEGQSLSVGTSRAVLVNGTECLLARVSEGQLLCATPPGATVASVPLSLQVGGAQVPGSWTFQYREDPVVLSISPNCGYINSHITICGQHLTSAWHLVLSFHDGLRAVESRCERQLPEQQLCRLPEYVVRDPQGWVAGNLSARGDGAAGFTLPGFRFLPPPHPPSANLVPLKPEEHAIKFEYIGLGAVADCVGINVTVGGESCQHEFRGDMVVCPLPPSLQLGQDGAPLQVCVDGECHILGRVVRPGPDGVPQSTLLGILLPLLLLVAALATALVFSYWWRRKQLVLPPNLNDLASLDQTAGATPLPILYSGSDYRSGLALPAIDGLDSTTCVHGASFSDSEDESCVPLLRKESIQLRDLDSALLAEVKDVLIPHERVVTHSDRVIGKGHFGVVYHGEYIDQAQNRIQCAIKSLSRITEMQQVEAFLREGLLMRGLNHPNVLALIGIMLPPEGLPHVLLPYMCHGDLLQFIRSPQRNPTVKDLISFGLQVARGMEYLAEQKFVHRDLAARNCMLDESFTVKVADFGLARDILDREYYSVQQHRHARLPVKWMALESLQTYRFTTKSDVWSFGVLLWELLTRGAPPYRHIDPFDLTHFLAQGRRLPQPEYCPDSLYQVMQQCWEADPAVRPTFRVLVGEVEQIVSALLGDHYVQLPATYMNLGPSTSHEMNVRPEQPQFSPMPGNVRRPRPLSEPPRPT

[7] = Antitumor activity against human GTL16 cells expressing c-MET xenografted in CD1 nu/nu mouse assessed as tumor growth inhibition at 100 mg/kg, po bid for 21 days relative to control; type: functional; settings: GTL 16, 504 h, read-out: TGI; method in brief: as §3
[8] = Oral bioavailability in rat; type: ADME, organism-based; settings: in vivo
[9] = tested on: Mus musculus; test: In vivo inhibition of c-MET phosphorylation at tyrosine Y1349 in human GTL16 cells xenografted in mouse at 100 mg/kg, po after 1 hr by Western blotting analysis; type: functional, organism-based; set-up: dose 100 mg/kg; method in brief: as §2
[10] = tested on: Mus musculus; test: In vivo inhibition of c-MET phosphorylation at tyrosine Y1349 in human GTL16 cells xenografted in po dosed mouse after 8 hrs by Western blotting analysis; type: functional, organism-based; settings: GTL 16, 8 h
[11] = Oral bioavailability in dog; type: ADME, organism-based, Canis lupus familiaris; settings: in vivo
[12] = Plasma clearance in dog; type: ADME, organism-based, Canis lupus familiaris
[13] = tested on: GTL 16; test: Antitumor activity against human GTL16 cells expressing c-MET xenografted in CD1 nu/nu mouse assessed as tumor growth inhibition at 100 mg/kg, po qd for 21 days; type: functional, organism-based; set-up: dose 100 mg/kg
[14] = biological target: Cytochrome P450 2C9 (Homo sapiens, UniProt P11712); test: Inhibition of CYP2C9 (unknown origin); type: ADME
Chain of Cytochrome P450 2C9 (P11712 whole entry): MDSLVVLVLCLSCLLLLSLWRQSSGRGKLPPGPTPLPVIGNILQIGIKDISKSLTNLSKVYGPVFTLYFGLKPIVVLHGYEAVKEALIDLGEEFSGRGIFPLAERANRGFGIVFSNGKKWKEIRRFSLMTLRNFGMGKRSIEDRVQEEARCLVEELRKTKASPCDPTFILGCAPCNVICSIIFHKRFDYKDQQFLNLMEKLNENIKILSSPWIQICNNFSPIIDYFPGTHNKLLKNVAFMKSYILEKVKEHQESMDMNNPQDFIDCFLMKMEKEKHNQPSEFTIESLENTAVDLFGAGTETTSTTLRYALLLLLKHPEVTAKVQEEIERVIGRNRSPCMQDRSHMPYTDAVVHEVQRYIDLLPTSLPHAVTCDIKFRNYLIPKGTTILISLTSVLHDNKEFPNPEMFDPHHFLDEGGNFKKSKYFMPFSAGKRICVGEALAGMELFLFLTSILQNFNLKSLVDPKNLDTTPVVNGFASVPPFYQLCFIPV

[15] = biological target: Cytochrome P450 2D6 (Homo sapiens, UniProt P10635); test: Inhibition of CYP2D6 (unknown origin); type: ADME
Chain of Cytochrome P450 2D6 (P10635 whole entry): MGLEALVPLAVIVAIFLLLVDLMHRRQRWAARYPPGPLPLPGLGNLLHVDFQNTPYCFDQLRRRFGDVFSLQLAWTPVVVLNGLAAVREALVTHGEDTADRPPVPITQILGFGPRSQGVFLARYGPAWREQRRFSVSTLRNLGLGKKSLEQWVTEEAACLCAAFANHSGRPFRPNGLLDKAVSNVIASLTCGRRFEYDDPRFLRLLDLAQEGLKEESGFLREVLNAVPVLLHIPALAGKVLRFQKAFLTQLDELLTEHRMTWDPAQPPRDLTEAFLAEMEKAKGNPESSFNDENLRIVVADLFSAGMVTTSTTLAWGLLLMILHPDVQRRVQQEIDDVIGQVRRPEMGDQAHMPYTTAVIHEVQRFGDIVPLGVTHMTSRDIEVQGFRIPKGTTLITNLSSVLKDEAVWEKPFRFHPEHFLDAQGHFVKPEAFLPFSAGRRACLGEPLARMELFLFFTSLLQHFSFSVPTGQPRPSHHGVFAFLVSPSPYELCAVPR

[16] = tested on: Mus musculus; test: Toxicity in CD1 nu/nu mouse xenografted with human GLT16 cells assessed as change in body weight relative to control; type: organism-based; settings: in vivo
[17] = Antitumor activity against human GTL16 cells expressing c-MET xenografted in CD1 nu/nu mouse assessed as tumor growth inhibition at 3 mg/kg, po bid for 21 days relative to control; type: functional; settings: GTL 16, 504 h, read-out: TGI; method in brief: as §3
[18] = tested on: GTL 16; test: Antitumor activity against human GTL16 cells expressing c-MET xenografted in po dosed CD1 nu/nu mouse assessed as tumor growth inhibition administered bid for 21 days; type: functional, organism-based; method in brief: as §3
[19] = biological target: Hepatocyte growth factor receptor (Homo sapiens) (UniProt P08581); settings: 1 uM
[20] = Volume of distribution at steady state in rat; type: ADME, organism-based; settings: in vivo, read-out: Vdss
[21] = Half life in dog; type: ADME, organism-based, Canis lupus familiaris; settings: in vivo
[22] = biological target: T3, Tyrosine-protein kinase Mer (Homo sapiens) (UniProt Q12866); test: Inhibition of MER (unknown origin) relative to control; settings: concentration not given here
T3 sequence (whole entry): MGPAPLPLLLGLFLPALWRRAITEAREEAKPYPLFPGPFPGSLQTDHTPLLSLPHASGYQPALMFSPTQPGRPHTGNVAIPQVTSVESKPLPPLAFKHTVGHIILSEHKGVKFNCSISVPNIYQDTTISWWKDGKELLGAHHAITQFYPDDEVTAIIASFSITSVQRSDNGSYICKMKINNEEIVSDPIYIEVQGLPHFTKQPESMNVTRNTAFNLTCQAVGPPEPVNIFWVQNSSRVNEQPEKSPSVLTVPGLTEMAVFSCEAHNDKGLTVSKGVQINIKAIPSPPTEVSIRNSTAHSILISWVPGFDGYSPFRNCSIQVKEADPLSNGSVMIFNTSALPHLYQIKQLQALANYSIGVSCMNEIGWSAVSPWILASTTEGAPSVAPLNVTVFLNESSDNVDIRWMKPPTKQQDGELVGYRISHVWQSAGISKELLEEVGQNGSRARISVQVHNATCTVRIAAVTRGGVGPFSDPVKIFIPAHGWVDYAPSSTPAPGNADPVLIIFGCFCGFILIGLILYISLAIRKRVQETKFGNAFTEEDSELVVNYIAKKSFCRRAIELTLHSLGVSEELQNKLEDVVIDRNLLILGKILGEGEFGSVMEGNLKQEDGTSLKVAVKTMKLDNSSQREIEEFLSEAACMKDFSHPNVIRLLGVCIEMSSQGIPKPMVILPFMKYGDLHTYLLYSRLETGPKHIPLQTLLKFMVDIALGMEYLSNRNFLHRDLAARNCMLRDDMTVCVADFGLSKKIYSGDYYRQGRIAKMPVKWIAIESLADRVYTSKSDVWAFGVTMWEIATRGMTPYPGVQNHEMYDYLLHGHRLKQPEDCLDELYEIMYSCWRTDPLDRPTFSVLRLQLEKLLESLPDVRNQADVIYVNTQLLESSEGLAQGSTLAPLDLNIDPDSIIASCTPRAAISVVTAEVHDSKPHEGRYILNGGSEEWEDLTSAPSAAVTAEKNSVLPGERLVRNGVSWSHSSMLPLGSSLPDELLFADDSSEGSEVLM
Method in brief: (§4)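 Kinase selectivity was assessed at a 10 μM or 0.1 μM test concentration, as footnoted per entry.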

[23] = biological target: Vascular endothelial growth factor receptor 3 (Homo sapiens) (UniProt P35916); test: Inhibition of FLT4 (unknown origin) relative to control; settings: concentration not given here; method in brief: as §4
Chain of Vascular endothelial growth factor receptor 3 (Homo sapiens) (P35916 whole entry): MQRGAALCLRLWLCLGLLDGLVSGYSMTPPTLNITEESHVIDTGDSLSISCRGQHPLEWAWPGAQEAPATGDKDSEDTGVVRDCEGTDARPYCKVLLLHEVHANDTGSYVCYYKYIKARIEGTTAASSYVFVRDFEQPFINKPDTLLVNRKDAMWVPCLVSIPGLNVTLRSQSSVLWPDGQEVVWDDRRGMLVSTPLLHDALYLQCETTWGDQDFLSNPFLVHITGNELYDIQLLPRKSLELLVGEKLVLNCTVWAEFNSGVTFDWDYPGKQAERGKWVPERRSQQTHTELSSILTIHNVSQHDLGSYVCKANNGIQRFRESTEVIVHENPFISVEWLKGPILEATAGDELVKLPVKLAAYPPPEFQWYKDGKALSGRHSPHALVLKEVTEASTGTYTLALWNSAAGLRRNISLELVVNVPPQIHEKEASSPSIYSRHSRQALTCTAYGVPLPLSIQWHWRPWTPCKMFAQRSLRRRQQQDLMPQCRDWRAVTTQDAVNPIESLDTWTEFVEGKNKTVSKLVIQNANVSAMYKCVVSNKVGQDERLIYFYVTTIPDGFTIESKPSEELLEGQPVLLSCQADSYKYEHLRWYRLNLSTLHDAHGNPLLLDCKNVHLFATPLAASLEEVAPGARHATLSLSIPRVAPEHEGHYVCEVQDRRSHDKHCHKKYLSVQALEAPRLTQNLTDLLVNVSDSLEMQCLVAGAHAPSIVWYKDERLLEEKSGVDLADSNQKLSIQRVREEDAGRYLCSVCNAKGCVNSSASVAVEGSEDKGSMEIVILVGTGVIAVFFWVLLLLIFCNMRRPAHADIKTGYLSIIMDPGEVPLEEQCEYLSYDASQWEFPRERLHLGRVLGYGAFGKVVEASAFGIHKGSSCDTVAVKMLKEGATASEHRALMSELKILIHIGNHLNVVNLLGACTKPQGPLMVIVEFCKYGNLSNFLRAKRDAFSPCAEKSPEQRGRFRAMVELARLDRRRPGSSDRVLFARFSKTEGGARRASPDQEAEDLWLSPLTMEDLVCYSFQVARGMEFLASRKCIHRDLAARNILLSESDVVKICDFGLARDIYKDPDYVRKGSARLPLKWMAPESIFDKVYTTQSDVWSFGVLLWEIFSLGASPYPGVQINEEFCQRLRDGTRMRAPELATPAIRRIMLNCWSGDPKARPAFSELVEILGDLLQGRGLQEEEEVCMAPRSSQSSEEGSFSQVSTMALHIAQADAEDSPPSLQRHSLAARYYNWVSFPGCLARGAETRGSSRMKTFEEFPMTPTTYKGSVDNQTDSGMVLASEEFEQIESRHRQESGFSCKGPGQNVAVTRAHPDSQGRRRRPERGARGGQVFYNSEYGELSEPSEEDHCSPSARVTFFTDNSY

[24] = biological target: Tyrosine-protein kinase Fes/Fps (Homo sapiens) (UniProt P07332); test: Inhibition of FES (unknown origin) relative to control; settings: concentration not given here; method in brief: as §4
[25] = Half life in rat; type: ADME, organism-based; settings: in vivo
[26] = Antitumor activity against human GTL16 cells expressing c-MET xenografted in CD1 nu/nu mouse assessed as tumor growth inhibition at 30 mg/kg, po bid for 21 days relative to control; type: functional; settings: GTL 16, 504 h, read-out: TGI; method in brief: as §3
[27] = biological target: T4, Cytochrome P450 3A4 (Homo sapiens, UniProt P08684); test: Time dependent inhibition of CYP3A4 in human liver microsomes using testosterone as substrate up to 100 uM by LC-MS-MS analysis; type: ADME, Microsome
T4 sequence (P08684 whole entry): as the sequence (P08684 whole entry) above
Method in brief: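 For inactivation kinetics, CYP3A4 testosterone 6β-hydroxylation was quantified by LC-MS/MS as the area ratio of 6β-OH testosterone to the cortisone internal standard. Ki and kinact were obtained by nonlinear regression.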

[28] = biological target: T2, Macrophage-stimulating protein receptor; test: Inhibition of RON (unknown origin) by TR-FRET assay
[29] = Plasma clearance in rat; type: ADME, organism-based
[30] = biological target: Fibroblast growth factor receptor 3 (Homo sapiens) (UniProt P22607); test: Inhibition of FGFR3 (unknown origin) relative to control; settings: concentration not given here; method in brief: as §4
Chain of Fibroblast growth factor receptor 3 (Homo sapiens) (P22607 23-806 limits assumed): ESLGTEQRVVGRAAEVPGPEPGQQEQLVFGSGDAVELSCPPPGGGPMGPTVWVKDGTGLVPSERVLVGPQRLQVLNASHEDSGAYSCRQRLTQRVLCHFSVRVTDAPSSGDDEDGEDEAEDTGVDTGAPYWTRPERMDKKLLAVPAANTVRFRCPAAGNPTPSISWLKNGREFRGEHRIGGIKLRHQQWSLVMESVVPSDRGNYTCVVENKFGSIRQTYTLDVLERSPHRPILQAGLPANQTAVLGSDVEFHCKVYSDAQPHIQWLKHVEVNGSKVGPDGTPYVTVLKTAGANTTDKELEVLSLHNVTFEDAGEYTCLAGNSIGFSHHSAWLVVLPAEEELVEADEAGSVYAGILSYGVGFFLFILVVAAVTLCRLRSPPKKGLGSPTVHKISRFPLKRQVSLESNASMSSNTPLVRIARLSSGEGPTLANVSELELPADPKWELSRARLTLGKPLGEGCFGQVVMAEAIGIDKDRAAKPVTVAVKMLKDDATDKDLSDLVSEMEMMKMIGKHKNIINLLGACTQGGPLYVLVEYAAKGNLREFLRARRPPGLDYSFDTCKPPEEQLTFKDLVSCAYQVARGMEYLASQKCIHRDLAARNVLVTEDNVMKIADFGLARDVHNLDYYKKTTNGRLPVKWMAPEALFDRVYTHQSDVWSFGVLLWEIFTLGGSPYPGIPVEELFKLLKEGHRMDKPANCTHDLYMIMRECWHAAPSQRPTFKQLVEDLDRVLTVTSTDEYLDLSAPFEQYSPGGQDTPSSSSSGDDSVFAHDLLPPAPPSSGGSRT

[31] = biological target: T4, Cytochrome P450 3A4; test: Time dependent inhibition of CYP3A4 in human liver microsomes using testosterone as substrate by LC-MS-MS analysis relative to control; type: ADME, Microsome; method in brief: as §1

SMILES: CN(C)S(=O)(=O)Cc1ccc2ccc3ncc(-c4cnn(C)c4)cc3c(=O)c2c1
inhibition at 30 min, 10 µM [1]: 6%
inhibition at 10 µM [2]: 0%

SMILES: Cn1cc(-c2cnc3ccc4ccc(CS(=O)(=O)NCc5ccncc5)cc4c(=O)c3c2)cn1
inhibition at 10 µM [2]: 97%

SMILES: Cn1cc(-c2cnc3ccc4ccc(CC(N)=O)cc4c(=O)c3c2)cn1
TDI [31]: < 10%

SMILES: Cn1cc(-c2cnc3ccc4ccc(CS(=O)(=O)N[C@@H]5CCCC[C@@H]5N)cc4c(=O)c3c2)cn1
inhibition at 30 min, 10 µM [1]: 20%
inhibition at 10 µM [2]: 27%

SMILES: Cn1cc(-c2cnc3ccc4ccc(CS(=O)(=O)NCc5cccnn5)cc4c(=O)c3c2)cn1
inhibition at 30 min, 10 µM [1]: 14%
inhibition at 10 µM [2]: 23%

SMILES: Cc1nccc(CNS(=O)(=O)Cc2ccc3ccc4ncc(-c5cnn(C)c5)cc4c(=O)c3c2)n1
inhibition at 30 min, 10 µM [1]: 5%
inhibition at 10 µM [2]: 22%

SMILES: CCCNS(=O)(=O)Cc1ccc2ccc3ncc(-c4cnn(C)c4)cc3c(=O)c2c1
inhibition at 30 min, 10 µM [1]: 15%
inhibition at 10 µM [2]: 21%

Second part, led by results:

inhibition at 30 min, 10 µM [1]: 50%
inhibition at 10 µM [2]: 28%
SMILES: Cn1cc(-c2cnc3ccc4ccc(CS(=O)(=O)Nc5ccccc5)cc4c(=O)c3c2)cn1

inhibition at 30 min, 10 µM [1]: 9%
inhibition at 10 µM [2]: 14%
SMILES: Cn1cc(-c2cnc3ccc4ccc(CS(=O)(=O)NCCc5ccccn5)cc4c(=O)c3c2)cn1

inhibition at 30 min, 10 µM [1]: 0%
inhibition at 10 µM [2]: 17%
SMILES: Cn1cc(-c2cnc3ccc4ccc(CS(=O)(=O)NCc5ccccc5Cl)cc4c(=O)c3c2)cn1

IC50 [3]: 1.3 µM
Vd [4]: 0.7 L/kg
inhibition at 30 min, 10 µM [1]: 16%
inhibition [6]: > 90%
bioavailability [8]: 35%
IC50 [10]: 1.7 µM
bioavailability [11]: 33%
clearance [12]: 3.1 mL/min/kg
inhibition at 10 µM [2]: 31%
IC50 [14]: 14.7 µM
IC50 [15]: 46.2 µM
inhibition [19]: > 90%
Vd [20]: 0.4 L/kg
half-life [21]: 3.1 h
inhibition [22]: 60%
inhibition [23]: 60%
inhibition [24]: 60%
half-life [25]: 0.8 h
TDI [27]: Not Active
IC50 [28]: 0.007 µM
clearance [29]: 20 mL/min/kg
inhibition [30]: 60%
SMILES: Cn1cc(-c2cnc3ccc4ccc(CS(=O)(=O)NCc5ccccn5)cc4c(=O)c3c2)cn1 [MK-8033]
inhibition in vivo at 10 mg/kg [5]: 18%
inhibition in vivo at 100 mg/kg [7]: 86%
inhibition [9]: Active
TGI [13]: Active
Activity [16]: Non-toxic
inhibition in vivo at 3 mg/kg [17]: 22%
TGI [18]: Dose-dependent effect
inhibition in vivo at 30 mg/kg [26]: 57%
